# PGC1a acetyl inh – inhibitors of PGC1a acetylation signal, primary screen, cell-based, U2OS, AlphaScreen, inhibitor mode; 350,000 tested, 0.17% active; AID 651687, 2012; AlphaScreen anti-acetyl-lysine; with virally co-expressed GCN5 acetyltransferase; inhibition, % at 15.6 µM;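 active = every replicate shows inhibition of at least 40%; inconclusive = mean inhibition at least 40% but some replicate below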;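 also: 0% = neutral control wells and 100% = positive control wells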
# HIV Env fusion – inhibitors of HIV-1 Env-driven cell-cell fusion, primary screen, HeLa-JRFL effector, CEM21 target cells, luciferase. 360,000 tested, 1.1% active. inhibition, % at 12.3 µM. AID 651610, 2012;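 active = mean replicate inhibition score of at least 50 and every replicate individually at or above 50; inconclusive = only one of the two criteria met; inactive = mean below 50 and not all replicates reaching 50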;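 also: 0% = plate neutral controls and 100% = maraviroc near 300 nM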
# F508del corr – F508del CFTR correction, initial screen, CFBE line, single point. CFBE cells, YFP halide quenching; stimulated with forskolin plus potentiator P3; % fluorescence drop versus neutral controls. 350,000 tested, 0.36% active. activity (quench increase), % at 7.58 µM;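 active = mean added fluorescence quench of at least 8% versus neutral control, with both replicates also reaching 8%; inconclusive = only one of the mean or replicate conditions met; inactive = mean below 8% and not both replicates reaching 8%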;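 also: cells transiently co-express mutant CFTR-F508del with the halide-sensitive YFP; corrector assay measuring rescue of mutant channel to the surface after 24 h compound exposure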
# EWS-Fli inh – EWS/Fli-driven NR0B1 reporter inhibitors, primary screen, A673 cells, NR0B1 luciferase, luminescence, MLPCN library. viability-normalised. inhibition, % at 12.6 µM. 350,000 tested, 0.67% active. AID 651661, 2012;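 active = mean inhibition of at least 50% after viability correction, with every replicate also passing that limit; inconclusive = mean reaches 50% but only one of two replicates passes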;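 also: firefly luciferase signal divided by Alamar Blue viability fluorescence both relative to DMSO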
# FN deposition inh – inhibitors of fibronectin matrix deposition, primary screen, AH1F cells, Alexa488-fibronectin fluorescence, plate reader. AH1F fibroblasts, overnight. inhibition, % at 12.6 µM. 350,000 tested, 0.086% active;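 active = mean inhibition across replicates of 30% or more, regardless of how many single replicates reach that level; inconclusive = mean under 30% yet at least half of replicates reach 30%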;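 also: positive control wells lacked labelled fibronectin entirely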
#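 Schedule: 1 h cell adhesion before compound, then overnight fibronectin incubation; test system: AH1F fibroblast monolayer depositing Alexa488-labelled fibronectin into matrix; quantity: 10000 AH1F cells per well; probe or stimulus: fluorescent fibronectin at 24 nM final; signal: fluorescence, ex 485 nm, em 525 nm; evaluation: percent inhibition as loss of matrix-bound fibronectin fluorescence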
# PAX8 reporter – inhibitors of PAX8-driven TPO luciferase reporter, primary screen, RMG-I cells, single concentration; SteadyGlo, 24 h; inhibition, % at 12.6 µM; 360,000 tested, 1.2% active; AID 652154, 2013;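 active = mean replicate inhibition at least 60% with every replicate also reaching 60%; inconclusive = only one of the two criteria is met; inactive = mean below 60% and not all replicates reaching 60%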;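 also: luciferase light reporting Pax8 driven TPO promoter activity; plate controls were median of neutral control wells for no effect and mitoxantrone controls for full effect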
# The depositor's hits bear a star; ? = inconclusive; . = no result shown; [ ] = remark or other dose. Hits are enriched below; roughly 2.3% of the tested compounds scored in any of these assays.
SMILES,PGC1a acetyl inh,HIV Env fusion,F508del corr,EWS-Fli inh,FN deposition inh,PAX8 reporter
CCOC(=O)C(O)(c1ccc(NC(=S)NC(=O)c2ccc(Cl)cc2Cl)cc1)C(F)(F)F (stereo unspecified),.,10,.,.,-2,-6
CCC(=NCc1ccc2c(c1)OCO2)c1c(O)n(C)c(=O)n(C)c1=O,14,77*,.,.,-1,18
CCC(=NCCOc1ccc(Cl)cc1)c1c(O)n(C)c(=O)n(C)c1=O,15,50*,.,.,1,12
CC(C)CC#Cc1ccc([C@H]2[C@H](CO)N3CCCCN(C(=O)Cc4ccccn4)C[C@@H]23)cc1,1,.,-2,-2,.,7
CC(=NCc1ccc2c(c1)OCO2)c1c(O)n(C)c(=O)n(C)c1=O,10,-43,.,.,4,12
C/C=C/c1ccc(C2[C@H]3CNC[C@@H]2N3Cc2ccccn2)cc1 (stereo partly specified),3,.,-3,-14,-10,13
COc1ccc(CC(=O)N2CCN(C)CC2)cc1,10,-74,.,.,-3,.
O=[N+]([O-])c1ccccc1-c1cc(-c2ccccc2)cc(-c2ccccc2)[n+]1Cc1ccccc1Cl,.,61*,-5,51*,-11,86*
O=C1NC(=O)[C@]2(Cc3ccccc3N3CCN(c4ccccc4)CC32)C(=O)N1c1ccccc1 (stereo partly specified),4,-51,.,.,31*,.
C/C=C/c1ccc(C2[C@H]3CNC[C@@H]2N3CC2CCCCC2)cc1 (stereo partly specified),-3,.,0,76*,3,-4
COC(=O)[C@@H]1[C@@H](CO)[C@@H]2Cn3c(ccc(-c4cccc(OC)c4)c3=O)[C@H]1N2C(=O)c1ccccc1F,-1,.,2,-5,.,10
COCC(=O)N1[C@@H]2c3ccc(C4=CCCC4)c(=O)n3C[C@H]1[C@H](CO)[C@H]2C(=O)OC,-8,.,0,2,.,-1
COc1ccc(-n2nnnc2C(CCc2ccccc2)N2CCC(n3c(=O)[nH]c4ccccc43)CC2)cc1 (stereo unspecified),55*,14,2,4,.,104*
CC(C)NC(=O)N1C[C@@H]2N[C@H](C1)C2c1ccccc1 (stereo partly specified),.,.,.,.,-10,.
COc1ccc(CCNC2(C#N)CCCCC2)cc1OC,84*,-45,-1,4,-1,-2
CCC1(C)OC(c2ccccc2)=C/C(=C/C=C2C(=O)NC(=O)NC2=O)O1 (stereo unspecified),.,5,15*,3,3,0
O=C1C=CC(=O)C2C1C1(Cl)C(Cl)=C(Cl)C2(Cl)C1(Cl)Cl (stereo unspecified),3,66*,-2,-1,-25,5
CCCNC(=O)[C@H]1[C@H](CO)[C@H]2Cn3c(cccc3=O)[C@@H]1N2CCC,.,.,-2,3,.,-6
O=C(Cc1ccccn1)N1CCCCN2[C@H](CO)[C@H](c3ccc(-c4ccccc4F)cc3)[C@@H]2C1,15,.,-3,13,.,49
CCC(C)C1NC(=O)C(NC(=O)C(CC(C)C)N(C)C(=O)C2CCCN2C(=O)C(C)O)C(C)OC(=O)C(Cc2ccc(OC)cc2)N(C)C(=O)C2CCCN2C(=O)C(CC(C)C)NC(=O)[C@H](C)C(=O)[C@H](C(C)C)OC(=O)CC1O (stereo partly specified),33,83*,-9,72*,23,95*
Cc1ccccc1-c1ccc([C@@H]2[C@H](CO)N3CCCCN(C(=O)Cc4ccccn4)C[C@@H]23)cc1,.,.,0,-11,.,-32
CN1CC=C(c2c[nH]c3ccccc23)CC1,-3,13,-3,8,7,17
CC[n+]1c(-c2ccccc2)c2cc(N)ccc2c2ccc(N)cc21,.,8,10*,13,3,110*
CCC(=NCCN1CCCCC1)c1c(O)n(C)c(=O)n(C)c1=O,-3,.,.,.,.,.
CC=Cc1ccc2n(c1=O)C[C@@H]1[C@@H](CO)[C@H](C(=O)OC)[C@H]2N1S(=O)(=O)c1ccccc1C (mixture of isomers),-2,.,-1,19,-1,-4
SMILES,PGC1a acetyl inh,HIV Env fusion,F508del corr,EWS-Fli inh,FN deposition inh,PAX8 reporter
O=C(Cc1ccccn1)N1CCCCN2[C@H](CO)[C@H](c3ccc(C#Cc4ccccc4)cc3)[C@@H]2C1,-3,.,-2,-12,.,4
COc1cccc(-c2ccc([C@@H]3[C@H]4CN(C(=O)Cc5ccncc5)CCCCN4[C@H]3CO)cc2)c1,-27,.,-2,.,8,-17
COC(=O)[C@H]1[C@H](CO)[C@H]2Cn3c(ccc(-c4ccccc4F)c3=O)[C@@H]1N2C(C)=O,.,.,-1,-3,.,7
COc1ccc(C#Cc2ccc([C@@H]3[C@H]4CN(C(=O)Cc5cccnc5)CCCCN4[C@H]3CO)cc2)cc1,-5,.,0,-7,.,29
O=c1[nH]c2ccccc2n1C1CCN(C(c2ccnc3ccccc23)c2nnnn2-c2ccc3c(c2)OCCO3)CC1 (stereo unspecified),5,21,-1,1,16,77*
CCCCCCC[n+]1ccc(-c2cc[n+](CCCCCCC)cc2)cc1,.,6,.,3,-5,86*
COc1ccc(CCNC2CCCCC2)cc1OC,.,-2,.,3,-5,-1
COc1ccc(CNCCc2c[nH]c3ccccc23)c(OC)c1C,-15,71*,4,19,4,7
C=C1C(C)C2C(Cc3ccccc3)NC(=O)C23OC(=O)/C=C/C(O)CCCC(C)C/C=C/C3C1O (stereo unspecified),3,?,-8,-12,41*,93*
O=C(O)[C@@H]1[C@@H](CO)[C@@H]2Cn3c(ccc(C4=CCCCC4)c3=O)[C@H]1N2CCc1ccccc1,.,-2[16.7 µM],.,-5,.,.
N#Cc1cccc(-c2ccc([C@H]3[C@H](CO)N4CCCCN(C(=O)Cc5ccccc5)C[C@@H]34)cc2)c1,-4,.,-4,12,.,-3
CCN(CC)c1ccc(C=C2C(=O)N(C)C(=S)N(C)C2=O)o1,-5,.,2,-81,-5,78*
O=C(Cc1cccnc1)N1CCCCN2[C@H](C1)[C@H](c1ccc(C#CC3CCCC3)cc1)[C@@H]2CO,-1,.,-1,14,.,92*
O=C(Cc1ccccn1)N1CCCCN2[C@H](CO)[C@H](c3ccc(Br)cc3)[C@H]2C1,8,.,-3,1,.,-2
COc1cc(C)c(CNCCc2c[nH]c3ccccc23)cc1C,-29,81*,4,15,-10,-2
CCC1(Oc2ccccc2)C(=O)NC(=O)NC1=O,7,24,5,9,2,-15
CCC(=NCCc1c[nH]c2ccccc12)c1c(O)n(C)c(=O)n(C)c1=O,4,81*,.,.,13,.
COc1ccc(C#Cc2ccc([C@H]3[C@H](CO)N4CCCCN(C(=O)Cc5cccnc5)C[C@@H]34)cc2)cc1,-3,.,-4,-9,.,-1

# Assay outcomes: PubChem, Broad Institute
